# Source: PubChem BioAssay
# hERG rescue – hERG rescue from dofetilide block, primary screen, cell-based, CHO-hERG, FluxOR thallium flux, dofetilide IC70 | Voltage-gated inwardly rectifying potassium channel KCNH2 (Homo sapiens), Q12809 | dofetilide IC70 present | activation (rescue from dofetilide block), less the hit threshold, % at 10 µM | hit rate 0.51% among 310,000;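 active means activation above the mean of controls blocked by dofetilide plus 5 SD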;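 further: thallium influx through hERG after potassium depolarization seen as dye fluorescence rise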
# KCNQ1 pot – potentiators or activators of KCNQ1 channel, primary screen, cell-based, thallium flux, high-throughput; Potassium voltage-gated channel subfamily KQT member 1 (Homo sapiens), P51787; B-score at 10 µM; hit rate 0.35% among 310,000; CHO-K1 KCNQ1, thallium flux FluxOR fluorescence; stronger effect = higher value;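 active means fluorescence ratio B-score, a plate-corrected score, at least three library SD, with initial intensity B-score within 5 SD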
#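 Assay system: CHO-K1 cells stably expressing KCNQ1; Medium: assay buffer with matched DMSO; Also added: K+/Tl+ depolarizing stimulus; Dosing: single dose; Timing: dye 90 min, compound 20 min, room temperature; Measured by: kinetic FluxOR thallium fluorescence, 10-s 1-Hz baseline, 110-s post-stimulus read; Read-out: peak-minus-minimum fluorescence over initial fluorescence, negative-control normalized, B-scored.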
# KCNK9 inh – KCNK9 potassium channel inhibitors, primary screen, HEK293 cells, thallium flux; Potassium channel subfamily K member 9 (Homo sapiens), Q9NPC2; FluxOR thallium flux fluorescence; stronger effect = lower value; B-score at 10 µM; hit rate 1.2% among 310,000; AID 488922, 2010;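 active means ratio B-score over 3 SD below the library mean, with starting fluorescence within 5 SD of its mean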;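 further: negative B-score means less thallium flux so channel inhibition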
# Target sequence (Q9NPC2 whole entry, looked up): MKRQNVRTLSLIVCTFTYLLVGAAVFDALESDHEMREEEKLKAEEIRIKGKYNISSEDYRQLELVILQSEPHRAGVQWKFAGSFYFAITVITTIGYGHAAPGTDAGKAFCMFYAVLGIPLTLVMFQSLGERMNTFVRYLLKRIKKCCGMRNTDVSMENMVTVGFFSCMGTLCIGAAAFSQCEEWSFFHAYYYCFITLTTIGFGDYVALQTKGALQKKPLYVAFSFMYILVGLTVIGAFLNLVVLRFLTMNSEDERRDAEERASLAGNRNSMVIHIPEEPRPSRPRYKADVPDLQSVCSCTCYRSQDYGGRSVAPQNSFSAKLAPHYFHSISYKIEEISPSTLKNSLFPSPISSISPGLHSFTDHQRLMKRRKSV
# KCNK3 block – human KCNK3 channel inhibitors, primary screen, CHO cells, FluxOR thallium flux, B-score; FluxOR fluorescence; stronger effect = lower value; Potassium channel subfamily K member 3 (Homo sapiens), O14649; B-score at 10 µM; hit rate 0.84% among 340,000;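 active means B-score under library mean minus 4 SD, starting fluorescence ratio at most library mean plus 5 SD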;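 further: more negative B-score means stronger inhibition of thallium flux through KCNK3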
# KCNQ1 inh – inhibitors of human KCNQ1 channel, primary screen, cell-based, thallium flux, high-throughput; CHO-K1 KCNQ1, FluxOR thallium flux fluorescence; stronger effect = higher value; Potassium voltage-gated channel subfamily KQT member 1 (Homo sapiens), P51787; hit rate 1.3% among 310,000; AID 2642, 2010; B-score at 10 µM;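 active means compounds whose thallium flux B-score, printed positive for inhibition, exceeds three library SD while starting fluorescence stays within three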;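 further: channel opened by potassium depolarization with thallium stimulus after 20 min compound exposure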
# KCNK3 inh conf – retest of human KCNK3 channel inhibitors, confirmation, CHO cells, FluxOR thallium flux, triplicate. ratio percent of control, % at 10 µM. hit rate 99% among 2,400. AID 651638, 2012. FluxOR fluorescence; 0% buffer, 100% carvedilol maximal block. shares compounds with KCNK3 block;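 active means ratio percent of control, averaged over triplicates, above buffer control mean plus 5 SD, cut at about 64% in these data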;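 further: ratio is the fluorescence rise from min to max over baseline after thallium stimulus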
# KCNK3 uninduced – thallium flux inhibition in non-induced cells, primary screen, counter-screen for KCNK3 inhibitor project, cell-based, non-induced KCNK3 line, FluxOR thallium, triplicate | shares compounds with KCNK3 block | non-induced KCNK3 parental cells; stronger effect = lower value | thallium flux ratio (lower = more inhibition) at 10 µM | hit rate 40% among 2,400 | AID 651747, 2012;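 active means thallium flux ratio, averaged over three wells, more than 5 SD below the buffer control mean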;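 further: host cells are CHO cells without KCNK3 induction; ratio is peak minus trough fluorescence over baseline then normalized to buffer controls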
# * hit, by the source's call; i = inactive; . = no result given. A selection: hits, their analogues and other compounds. The true share with any hit is near 3.1%.
SMILES,hERG rescue,KCNQ1 pot,KCNK9 inh,KCNK3 block,KCNQ1 inh,KCNK3 inh conf,KCNK3 uninduced
Cc1nn2c(NC(C)C)c3c(nc2c1-c1ccccc1)CCC3,-12.2,i,i,-8.95*,i,94.0*,i
Fc1cccc(NC(=S)N2CCn3cccc3C2c2cccnc2)c1 (stereo not given),-18.1,i,i,i,i,.,.
Cc1nn(-c2ccccc2)c(C)c1/C=N/NC(=O)c1cc(-c2ccc(Cl)s2)[nH]n1,-27.2,i,i,-11.5*,i,131.0*,i
O=C(N/N=C/c1ccc[nH]1)c1ccccc1O,-17.4,i,i,-9.01*,i,81.3*,i
CCOC(=O)C1=C(COC(=O)c2cccnc2SC)NC(=O)NC1C (stereo not given),.,.,.,i,.,.,.
CCc1nc2ccccc2c(C(=O)OCc2nc3ccccc3c(=O)[nH]2)c1C,.,.,.,i,.,.,.
Cn1c(=O)c2c(=O)cc(NNC(=O)CC#N)[nH]c2n(C)c1=O,-6.8,i,i,i,i,.,.
CCn1c2ccccc2c2cc(NC(=O)c3ccco3)ccc21,-4.0,i,i,-9.45*,i,114.3*,i
O=[N+]([O-])c1ccc(-c2ccc(/C=N/Nc3nc(N4CCCC4)nc(N4CCCC4)n3)o2)cc1,-18.5,i,i,-9.85*,7*,140.7*,0.111*
Cc1ccc(CSc2ccc(S(=O)(=O)N3CCCC3)cn2)cc1,.,.,.,i,.,.,.
CCOC(=O)c1c(C)oc2ccc(OCc3cc(C(=O)OC)oc3C)cc12,-4.0,i,i,-10*,i,102.7*,0.16*
Cc1cc(C)c2sc(N(CCN(C)C)C(=O)c3c(F)cccc3F)nc2c1,-11.1,i,i,-9.15*,i,115.7*,i
CCC(O)c1c(-c2ccccc2)nn(C)c1Cl (stereo not given),-10.9,i,i,i,i,.,.
Cc1[nH]c2ccc(F)cc2c1CCN(Cc1ccco1)C(=S)NC(C)(C)C,1.0,i,i,-10.5*,7*,119.7*,0.159*
CCOc1ccc(-n2c(-c3ccccc3)c[n+]3c2CCC3)cc1,-25.9,i,i,i,i,.,.
COc1cccc(CNC(=O)COC(=O)/C=C/c2ccc(SC)cc2)c1,.,.,.,i,.,.,.
N#C/C(=C/c1ccc(N2CCCCC2)o1)C(=O)Nc1ccc(Cl)cc1,-13.3,i,i,i,i,.,.
O=C(NC12CC3CC(CC(C3)C1)C2)N1CCN(c2nc(-c3ccccc3)cs2)CC1,-6.4,i,-6.75*,i,i,103.7*,i
O=C(OCCOc1ccc(Br)cc1)c1ccc(Cl)nc1,-6.8,i,i,-10.6*,i,69.3*,i
Cc1cccc(OCCOC(=O)c2c(-c3ccccc3)noc2C)c1,-6.7,i,i,-13.2*,i,108.0*,i
Oc1ccccc1/C=N/c1c(-c2ccco2)nc2ccccn12,-17.1,i,i,-9.74*,i,94.7*,i
CC1(C)CCC(=O)N2CC[C@H]3C[C@H](OC(=O)Nc4ccccc4)C[C@@H]1[C@H]32,-4.7,i,i,i,i,.,.
CCc1nnc(NC(=O)C2CCN(C(=O)c3ccco3)CC2)s1,-0.6,i,i,-8.84*,i,80.7*,i
CCOc1ccccc1/C=N/NC(=O)Cc1csc(Nc2cccc(C(F)(F)F)c2)n1,-2.7,i,i,-8.75*,i,131.0*,0.146*
